Measured values from ChEMBL document CHEMBL1687740, “Cellular accumulation and pharmacodynamic evaluation of the intracellular activity of CEM-101, a novel fluoroketolide, against Staphylococcus aureus, Listeria monocytogenes, and Legionella pneumophila in human THP-1 macrophages” (Antimicrob Agents Chemother, 2009).
≈ marks a conversion by molar mass, not a printed value. Calls of active or inactive are those of the source. The calls are words filed in the database; no cut-off is given here.

Experiments:
THP-1 [1] = assay: Drug uptake in human THP1 cells at acidic pH after 30 mins; assay type: ADME, cell-based; conditions: thp-1, 0.5 h
Method in brief: (§1)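 30-min accumulation at 37°C, 10 mg/liter extracellular, in culture medium at varied pH. Microbiological drug assay normalized to cell protein, converted at 5 μl/mg protein. n = 3.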

Staphylococcus aureus [2] = assay: Antibacterial activity against methicillin-sensitive Staphylococcus aureus ATCC 25923 after 24 hrs; assay type: functional; conditions: ATCC 25923, 24 h
THP-1 [3] = assay: Drug uptake in human THP1 cells at pH 6 to 7 after 30 mins; assay type: ADME, cell-based; conditions: thp-1, pH 6, 0.5 h; method in brief: as §1
THP-1 [4] = assay: Drug uptake in human THP1 cells after 2 hrs in presence of monensin; assay type: ADME, cell-based; conditions: thp-1, 2 h
Method in brief: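 Accumulation at 37°C, 10 mg/liter drug, with monensin 50 μM for 2 h. Microbiological assay normalized to cell protein. n = 3.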

THP-1 [5] = assay: Drug uptake in human THP1 cells after 24 hrs in presence of verapamil; assay type: ADME, cell-based; conditions: thp-1, 24 h
Method in brief: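 Accumulation at 37°C, 10 mg/liter drug, with verapamil 150 μM for 24 h. Microbiological assay normalized to cell protein. n = 3.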

THP-1 [6] = assay: Drug uptake in human THP1 cells after 24 hrs in presence of gemfibrozil; assay type: ADME, cell-based; conditions: thp-1, 24 h
Method in brief: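 Accumulation at 37°C, 10 mg/liter drug, with gemfibrozil 250 μM for 24 h. Microbiological assay normalized to cell protein. n = 3.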

Listeria monocytogenes [7] = assay: Antibacterial activity against Listeria monocytogenes EGD after 24 hrs; assay type: functional
Legionella pneumophila [8] = assay: Antibacterial activity against Legionella pneumophila ATCC 33153 after 48 hrs; assay type: functional; conditions: ATCC 33153, 48 h
Method in brief: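 L. pneumophila MIC determined in α-ketoglutarate-buffered yeast extract broth, read after 48 h incubation.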

Staphylococcus aureus [9] = assay: Antibacterial activity against methicillin-sensitive Staphylococcus aureus ATCC 25923 at pH 5.5 to 7.4 after 24 hrs; assay type: functional
Listeria monocytogenes [10] = assay: Antibacterial activity against Listeria monocytogenes EGD at pH 5.5 to 7.4 after 24 hrs; assay type: functional; conditions: EGD-e
Legionella pneumophila [11] = assay: Antibacterial activity against Legionella pneumophila ATCC 33153 at pH 6.5 to 7.4 after 48 hrs; assay type: functional; conditions: ATCC 33153, 48 h
Staphylococcus aureus [12] = assay: Antibacterial activity against methicillin-sensitive Staphylococcus aureus ATCC 25923 assessed as decrease of CFU at 4 mg/liter; assay type: functional, organism-based
Method in brief: (§2)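 Short-term 6-h time-kill in broth at pH 7.4 at fixed extracellular concentrations of 0.7 or 4 mg/liter; CFU followed over time; three independent experiments.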

Staphylococcus aureus [13] = assay: Antibacterial activity against methicillin-sensitive Staphylococcus aureus ATCC 25923 infected in human THP1 cells assessed as decrease of intracellular CFU at 4 mg/liter; assay type: functional
Method in brief: (§3)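 Phagocytosed bacteria in THP-1 macrophages exposed to a fixed extracellular concentration of 0.7 or 4 mg/liter; intracellular CFU followed over 6 h; three independent experiments.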

Staphylococcus aureus [14] = assay: Antibacterial activity against methicillin-sensitive Staphylococcus aureus ATCC 25923 assessed as decrease of CFU after 24 hrs relative to initial inoculum; assay type: functional
Method in brief: (§4)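 24-h concentration-response in Mueller-Hinton broth; original inoculum (0.97 ± 0.24) × 10⁶ CFU/ml. Hill equation fit (slope factor 1). Emax = log10 CFU decrease from inoculum extrapolated to infinite concentration. Cs = concentration giving CFU equal to inoculum, by graphical intrapolation. Counts under five taken as below detection. n = 3.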

Staphylococcus aureus [15] = assay: Antibacterial activity against methicillin-sensitive Staphylococcus aureus ATCC 25923 assessed as decrease of CFU after 24 hrs; assay type: functional, organism-based; conditions: ATCC 25923, 24 h; method in brief: as §4
Staphylococcus aureus [16] = assay: Antibacterial activity against methicillin-sensitive Staphylococcus aureus ATCC 25923 assessed as concentration required to no apparent bacterial growth after 24 hrs; assay type: functional; method in brief: as §4
Staphylococcus aureus [17] = assay: Antibacterial activity against methicillin-sensitive Staphylococcus aureus ATCC 25923 infected in human THP1 cells assessed as decrease of CFU after 24 hrs relative to initial inoculum; assay type: functional, THP-1
Method in brief: (§5)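 THP-1 macrophages infected, non-phagocytosed bacteria removed, then exposed 24 h over a concentration range. Postphagocytosis inoculum (2.74 ± 0.55) × 10⁶ CFU/mg protein. Hill fit (slope 1). […] Cs = no change from inoculum, by graphical intrapolation. n = 3.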

Staphylococcus aureus [18] = assay: Antibacterial activity against methicillin-sensitive Staphylococcus aureus ATCC 25923 infected in human THP1 cells assessed as decrease of CFU after 24 hrs; assay type: functional, organism-based; conditions: ATCC 25923, THP-1, 24 h; method in brief: as §5
Staphylococcus aureus [19] = assay: Antibacterial activity against methicillin-sensitive Staphylococcus aureus ATCC 25923 infected in human THP1 cells assessed as concentration required to no apparent bacterial growth after 24 hrs; assay type: functional, THP-1; method in brief: as §5
Listeria monocytogenes [20] = assay: Antibacterial activity against […] Listeria monocytogenes EGD assessed as decrease of CFU after 24 hrs relative to initial inoculum; assay type: functional, EGD-e
Listeria monocytogenes [21] = assay: Antibacterial activity against […] Listeria monocytogenes EGD assessed as decrease of CFU after 24 hrs; assay type: functional, organism-based; conditions: EGD-e
Listeria monocytogenes [22] = assay: Antibacterial activity against […] Listeria monocytogenes EGD assessed as concentration required to no apparent bacterial growth after 24 hrs; assay type: functional, EGD-e
Legionella pneumophila [23] = assay: Antibacterial activity against Legionella pneumophila infected in human THP1 cells assessed as decrease of CFU after 48 hrs; conditions: THP-1, 48 h
Legionella pneumophila [24] = assay: Antibacterial activity against Legionella pneumophila infected in human THP1 cells assessed as decrease of CFU after 48 hrs relative to initial inoculum
Legionella pneumophila [25] = assay: Antibacterial activity against Legionella pneumophila infected in human THP1 cells assessed as concentration required to no apparent bacterial growth after 48 hrs
THP-1 [26] = assay: Drug uptake in human THP1 cells after 24 hrs relative to extracellular concentration; assay type: ADME, cell-based; conditions: thp-1, 24 h
Method in brief: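 THP-1 cells incubated at 37°C with drug at 10 mg/liter extracellular, accumulation followed up to 24 h. Cell-associated drug assayed microbiologically with S. aureus ATCC 25923, normalized to cell protein (Folin-Ciocalteu/biuret) and converted at 5 μl/mg protein to the cellular/extracellular concentration ratio. n = 3.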

Staphylococcus aureus [27] = assay: Antibacterial activity against methicillin-sensitive Staphylococcus aureus ATCC 25923 by time kill study; assay type: functional; method in brief: as §2
Staphylococcus aureus [28] = assay: Antibacterial activity against methicillin-sensitive Staphylococcus aureus ATCC 25923 assessed as decrease of CFU at 0.7 mg/liter; assay type: functional, organism-based; method in brief: as §2
Staphylococcus aureus [29] = assay: Antibacterial activity against methicillin-sensitive Staphylococcus aureus ATCC 25923 infected in human THP1 cells assessed as decrease of intracellular CFU at 0.7 mg/liter; assay type: functional, organism-based; conditions: THP-1; method in brief: as §3

| SMILES | Drug uptake (THP-1 [1]) | MIC (Staphylococcus aureus [2]) | Drug uptake (THP-1 [3]) | Drug uptake (THP-1 [4]) | Drug uptake (THP-1 [5]) | Drug uptake (THP-1 [6]) | MIC (Listeria monocytogenes [7]) | MIC (Legionella pneumophila [8]) | MIC (Staphylococcus aureus [9]) | MIC (Listeria monocytogenes [10]) | MIC (Legionella pneumophila [11]) | log10cfu (Staphylococcus aureus [14]) | EC50 (Staphylococcus aureus [15]) | Activity (Staphylococcus aureus [16]) | log10cfu (Staphylococcus aureus [17]) | EC50 (Staphylococcus aureus [18]) | Activity (Staphylococcus aureus [19]) | log10cfu (Listeria monocytogenes [20]) | EC50 (Listeria monocytogenes [21]) | Activity (Listeria monocytogenes [22]) | other results |
| --- | --- | --- | --- | --- | --- | --- | --- | --- | --- | --- | --- | --- | --- | --- | --- | --- | --- | --- | --- | --- | --- |
| CC[C@H]1OC(=O)[C@H](C)[C@@H](O[C@H]2C[C@@](C)(OC)[C@@H](O)[C@H](C)O2)[C@H](C)[C@@H](O[C@@H]2O[C@H](C)C[C@H](N(C)C)[C@H]2O)[C@](C)(O)C[C@@H](C)CN(C)[C@H](C)[C@@H](O)[C@]1(C)O [AZITHROMYCIN] | Not Active | 0.5 µg/mL (≈ 0.668 µM) | Active | Not Active | Active | Active | 1 µg/mL (≈ 1.34 µM) | 0.016 µg/mL (≈ 0.0214 µM) | inactive | inactive | 0.01 µg/mL (≈ 0.0134 µM) | -1 | 0.12 µg/mL (≈ 0.16 µM) | 0.29 mg/L | -0.29 | 0.024 µg/mL (≈ 0.032 µM) | 0.63 mg/L | -0.81 | 2.66 µg/mL (≈ 3.55 µM) | 11.6 mg/L | Activity (Staphylococcus aureus [12]): Active; Activity (Staphylococcus aureus [13]; THP-1): inactive; EC50 (Legionella pneumophila [23]): 2.86 µg/mL (≈ 3.82 µM); log10cfu (Legionella pneumophila [24]): -0.83; Activity (Legionella pneumophila [25]): 2.9 mg/L |
| CC[C@H]1OC(=O)[C@H](C)[C@@H](O[C@H]2C[C@@](C)(OC)[C@@H](O)[C@H](C)O2)[C@H](C)[C@@H](O[C@@H]2O[C@H](C)C[C@H](N(C)C)[C@H]2O)[C@](C)(OC)C[C@@H](C)C(=O)[C@H](C)[C@@H](O)[C@]1(C)O [CLARITHROMYCIN] | – | – | – | – | Active | Active | – | – | inactive | inactive | – | -1.41 | 0.8 µg/mL (≈ 1.07 µM) | 1.32 mg/L | -0.18 | 0.046 µg/mL (≈ 0.0615 µM) | 0.84 mg/L | – | – | – | – |
| CC[C@H]1OC(=O)[C@@](C)(F)C(=O)[C@H](C)[C@@H](O[C@@H]2O[C@H](C)C[C@H](N(C)C)[C@H]2O)[C@](C)(OC)C[C@@H](C)C(=O)[C@H](C)[C@H]2N(CCCCn3cc(-c4cccc(N)c4)nn3)C(=O)O[C@]12C [SOLITHROMYCIN] | Not Active | 0.06 µg/mL (≈ 0.071 µM) | Active | Not Active | Active | Active | 0.004 µg/mL (≈ 0.00473 µM) | 0.004 µg/mL (≈ 0.00473 µM) | – | 0.0039 µg/mL (≈ 0.00462 µM) | 0.005 µg/mL (≈ 0.00592 µM) | -1.37 | 0.03 µg/mL (≈ 0.0355 µM) | 0.06 mg/L | -0.86 | 0.0068 µg/mL (≈ 0.00805 µM) | 0.022 mg/L | -0.66 | 0.02 µg/mL (≈ 0.0237 µM) | 0.11 mg/L | fold change (FC) (THP-1 [26]): 350; Time (Staphylococcus aureus [27]): 6 h; MIC (Staphylococcus aureus [9]; ATCC 25923, 24 h): 0.06 µg/mL (≈ 0.071 µM); Activity (Staphylococcus aureus [28]): Active; Activity (Staphylococcus aureus [29]): Active; log10cfu (Staphylococcus aureus [13]): 1.5; EC50 (Legionella pneumophila [23]): 0.052 µg/mL (≈ 0.0615 µM); log10cfu (Legionella pneumophila [24]): -1.03; Activity (Legionella pneumophila [25]): 0.018 mg/L |
| CC[C@H]1OC(=O)[C@H](C)C(=O)[C@H](C)[C@@H](O[C@@H]2O[C@H](C)C[C@H](N(C)C)[C@H]2O)[C@](C)(OC)C[C@@H](C)C(=O)[C@H](C)[C@H]2N(CCCCn3cnc(-c4cccnc4)c3)C(=O)O[C@]12C [TELITHROMYCIN] | – | – | – | – | Active | Active | – | – | inactive | inactive | – | -1.23 | 1.78 µg/mL (≈ 2.19 µM) | 3.4 mg/L | 0.04 | 0.11 µg/mL (≈ 0.135 µM) | >50 mg/L | – | – | – | – |
